Among the data in ChEMBL document CHEMBL1255540, “Synthesis and biological evaluation of novel coumarin-based inhibitors of Cdc25 phosphatases” (Bioorg Med Chem Lett, 2010) are inhibition, IC50 and Activity values, retold here.

For experiment [1], the target named is T1, M-phase inducer phosphatase 1 (Homo sapiens) (UniProt P30304).
T1 sequence (whole entry): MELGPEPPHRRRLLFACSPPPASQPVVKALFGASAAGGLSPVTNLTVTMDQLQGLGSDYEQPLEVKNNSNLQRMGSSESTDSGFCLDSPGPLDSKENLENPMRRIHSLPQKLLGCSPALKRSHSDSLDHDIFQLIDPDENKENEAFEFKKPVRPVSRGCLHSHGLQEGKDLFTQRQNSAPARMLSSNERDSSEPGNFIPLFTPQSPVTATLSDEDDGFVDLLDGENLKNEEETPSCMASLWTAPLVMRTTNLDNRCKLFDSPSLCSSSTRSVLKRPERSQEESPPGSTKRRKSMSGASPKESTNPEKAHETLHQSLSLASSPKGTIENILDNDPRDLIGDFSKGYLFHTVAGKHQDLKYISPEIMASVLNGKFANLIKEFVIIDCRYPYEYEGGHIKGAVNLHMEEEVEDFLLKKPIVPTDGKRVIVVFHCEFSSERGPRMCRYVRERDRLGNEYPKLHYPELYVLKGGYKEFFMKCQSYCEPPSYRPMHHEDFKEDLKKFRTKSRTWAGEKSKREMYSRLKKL
In words: Inhibition of human recombinant GST-tagged CDC25A expressed in bacterial expression system at 100 uM after 2 hrs. In a few lines:
(§1)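 GST-Cdc25A (full length), made in bacteria by IPTG induction and purified on GSH-agarose. Enzyme at 1 µg/well. Compounds tested at 100 µM final (reference at 10 µM). Reported as % inhibition, mean ± SD of three independent experiments.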

For experiment [2], the target named is T2, M-phase inducer phosphatase 3 (Homo sapiens) (UniProt P30307).
T2 sequence (whole entry): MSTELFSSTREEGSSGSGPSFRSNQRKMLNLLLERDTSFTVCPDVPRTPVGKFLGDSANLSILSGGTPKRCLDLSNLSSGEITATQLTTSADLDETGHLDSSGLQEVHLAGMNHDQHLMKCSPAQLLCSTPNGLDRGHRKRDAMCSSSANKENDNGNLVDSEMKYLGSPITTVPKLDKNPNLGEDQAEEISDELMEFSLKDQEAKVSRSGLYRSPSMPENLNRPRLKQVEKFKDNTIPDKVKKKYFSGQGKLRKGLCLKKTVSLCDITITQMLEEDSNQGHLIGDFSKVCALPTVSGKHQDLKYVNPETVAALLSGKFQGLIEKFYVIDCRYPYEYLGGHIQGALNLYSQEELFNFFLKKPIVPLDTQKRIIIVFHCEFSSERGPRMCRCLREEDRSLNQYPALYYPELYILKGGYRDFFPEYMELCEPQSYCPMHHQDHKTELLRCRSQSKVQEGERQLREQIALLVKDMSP
In words: Inhibition of human recombinant GST-tagged CDC25C expressed in bacterial expression system at 100 uM after 2 hrs. In a few lines:
(§2)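 Full-length GST-Cdc25C, bacterial IPTG expression, GSH-agarose purification. 1 µg enzyme per well. Single-point tests at 100 µM final (reference 10 µM) and IC50 values. Each concentration in three separate microplates, three wells each. IC50 by generalized Poisson regression.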

In experiment [3] the target is T3, M-phase inducer phosphatase 2 (Homo sapiens) (UniProt P30305).
T3 sequence (whole entry): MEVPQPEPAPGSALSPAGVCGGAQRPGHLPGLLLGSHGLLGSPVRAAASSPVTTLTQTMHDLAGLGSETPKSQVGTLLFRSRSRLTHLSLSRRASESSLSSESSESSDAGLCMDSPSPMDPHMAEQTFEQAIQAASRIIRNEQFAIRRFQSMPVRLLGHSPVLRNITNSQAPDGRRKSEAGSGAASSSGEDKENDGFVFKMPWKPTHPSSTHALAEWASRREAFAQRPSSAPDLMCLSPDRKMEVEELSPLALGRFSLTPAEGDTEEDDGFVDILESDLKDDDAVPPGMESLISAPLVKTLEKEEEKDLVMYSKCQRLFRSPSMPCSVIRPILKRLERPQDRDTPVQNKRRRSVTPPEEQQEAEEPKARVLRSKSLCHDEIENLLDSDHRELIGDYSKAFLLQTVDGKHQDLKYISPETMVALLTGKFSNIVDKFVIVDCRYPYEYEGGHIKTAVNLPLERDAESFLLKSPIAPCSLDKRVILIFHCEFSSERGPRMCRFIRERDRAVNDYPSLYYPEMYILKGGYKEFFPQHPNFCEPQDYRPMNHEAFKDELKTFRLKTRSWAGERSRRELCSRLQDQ
In words: Inhibition of human recombinant GST-tagged CDC25B expressed in bacterial expression system at 100 uM after 2 hrs. In a few lines: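 Truncated GST-Cdc25B (active site only) expressed in bacteria by IPTG induction, purified on GSH-agarose. Tested at 100 µM final, reference at 10 µM. Percent inhibition, mean of three independent experiments with SD.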

Experiment [4] addresses T4, M-phase inducer phosphatase 3 (Homo sapiens, UniProt P30307).
T4 sequence (P30307 whole entry): T2 sequence (whole entry)
In words: Inhibition of human recombinant GST-tagged CDC25C expressed in bacterial expression system after 2 hrs. The method in brief:
as §2

Experiment [5] concerns the target T1, M-phase inducer phosphatase 1 (Homo sapiens). In words: Irreversible inhibition of human recombinant GST-tagged CDC25A expressed in bacterial expression system at 100 uM pretreated for up to 90 mins measured after 100 fold dilution. The method in brief: (§3)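 Reversibility test. GST-Cdc25A was pre-incubated with compound at 100 µM (reference at 10 µM, DMSO control) for 0–90 min. The mixture was then diluted 100-fold to 1 µM (reference 0.1 µM). Activity was measured by adding OMFP to wells holding 900 ng enzyme. Representative of three independent experiments (M ± SD).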

The target in experiment [6] is T5, M-phase inducer phosphatase 1 (Homo sapiens, UniProt P30304).
T5 sequence (P30304 whole entry): T1 sequence (whole entry)
In words: Inhibition of human recombinant GST-tagged CDC25A expressed in bacterial expression system after 2 hrs. In a few lines: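 Each concentration tested in three independent microplates, three wells per plate. Median inhibitory concentration derived by generalized Poisson regression.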

For experiment [7], the target named is T1, M-phase inducer phosphatase 1 (Homo sapiens). In words: Inhibition of human recombinant GST-tagged CDC25A expressed in bacterial expression system assessed as residual activity at 100 uM pretreated for 90 mins. The method in brief: as §3
Experiment [8] has the same target. Description: Inhibition of human recombinant GST-tagged CDC25A expressed in bacterial expression system. The settings on record: TDE = time-dependent effect. The method in brief: as §1

Active and inactive are the calls of the source. The calls are words filed in the database; no cut-off is given here.

As for `COc1ccc(C(=O)CSCc2cc(=O)oc3cc(OC)ccc23)cc1`, the inhibition – broadly, the relative decrease from the control value, in per cent – in experiment [1] came to 26.7%; in experiment [2], 27.9%.

For the compound `Cc1c(/C=C/c2ccc(O)cc2)c(=O)oc2cc(O)ccc12`, the inhibition in experiment [3] turned out to be 8.5%; in experiment [1] it was 27.5%; in experiment [2], 15.6%.

In the case of `COc1ccc2c(/C=C/C(=O)c3ccccc3)cc(=O)oc2c1`, the inhibition in experiment [3] is 35%; in experiment [1] it was 94.2%; in experiment [2] it was 79.3%; in experiment [8], “tde”. For the same compound, the values for the IC50 in experiment [4] and in experiment [6] were 49 µM and 27 µM, respectively. Besides, the outcome in experiment [5] was Active. For the same compound, the Activity in experiment [7] is 35%.

For `COc1ccc(C(=O)/C=C/c2cc(=O)oc3cc(OC)ccc23)cc1`, the inhibition in experiment [3] was 21.3%; in experiment [1] it was 66.4%; in experiment [2] it was 64.8%. Moreover, the IC50 – broadly, the midpoint of a concentration-inhibition curve – came to 47 µM in experiment [4] and 70 µM in experiment [6].

In the case of `O=C(/C=C/c1cc(=O)oc2cc(O)ccc12)c1ccc(O)c(O)c1`, the 50% inhibitory concentration (IC50) in experiment [4] turned out to be 72 µM; in experiment [6], 62 µM. Further, the figures for the inhibition in experiment [1] and in experiment [2] were 68.7% and 43.7%, respectively.

In the case of `O=C(/C=C/c1cc(=O)oc2cc(O)ccc12)c1ccc(O)cc1`, the inhibition in experiment [3] stood at 9.2%; in experiment [1] it was 55%; in experiment [2] it was 23.9%. In addition, the IC50 in experiment [4] was above 150 µM; in experiment [6], 96 µM.

Take `COc1ccc(/C=C/C(=O)c2cc(=O)oc3cc(OC)ccc23)cc1`: in experiment [2], the inhibition was 4.8%.

`COc1ccc2c(CSCC(=O)c3ccccc3)cc(=O)oc2c1`: the inhibition in experiment [3] was 16.1%; in experiment [2], 21.2%.

Take `COc1ccc(/C=C/c2c(C)c3ccc(OC)cc3oc2=O)cc1`: the inhibition is 45.3% in experiment [1] and 48.4% in experiment [2].

As for `COc1ccc2c(/C=C/C(=O)c3ccc(OC)c(OC)c3)cc(=O)oc2c1`, the inhibition in experiment [3] amounted to 6.5%; in experiment [1], 61.5%; in experiment [2] it was 69%. The half-maximal inhibitory concentration (IC50) in experiment [4] came to 67 µM; in experiment [6] it was 78 µM.

As to `COc1ccc(-c2c(C)c3ccc(OC)cc3oc2=O)cc1`, the inhibition in experiment [1] stood at 20.5%; in experiment [2], 17.9%.

Turning to `COc1ccc2c(C(=O)/C=C/c3ccccc3)cc(=O)oc2c1`, the inhibition turned out to be 45% in experiment [1] and 31.3% in experiment [2].

As for `COc1ccc2c(C(=O)/C=C/c3ccc(OC)c(OC)c3)cc(=O)oc2c1`, the inhibition in experiment [3] amounted to 9.1%; in experiment [1], 7.4%.

In the case of `O=C(/C=C/c1cc(=O)oc2cc(O)ccc12)c1ccccc1`, the inhibition in experiment [3] was determined as 23.2%; in experiment [1], 94.3%; in experiment [2], 94.2%. The IC50 came out at 26 µM in experiment [4] and 28 µM in experiment [6].

For the compound `COc1ccc2c(CSCC(=O)c3ccc(OC)c(OC)c3)cc(=O)oc2c1`, the inhibition in experiment [1] worked out at 39.8%; in experiment [2], 26.2%.

In the case of `Cc1c(-c2ccc(O)cc2)c(=O)oc2cc(O)ccc12`, the inhibition in experiment [1] stood at 22%.
